Two compounds from ChEMBL document CHEMBL3272018, “Synthesis of aziridinylallylaminophosphine oxides and sulfides as potential adjuvant cancer chemotherapeutic agents” (J Med Chem, 1976) can be followed below.

Active and inactive are the calls of the source. The rule behind the calls is not given here.

Series [1] relates to W256. Nature of the series: Antitumor activity against rat Walker 256 cells intramuscularly allografted in rat assessed as survival rate at 1.9 mg/kg, qd administered for 5 days. On the set-up: dose 1.9 mg/kg. The class given is functional, organism-based. A digest of the protocol: (§1)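 Rats bearing Walker 256 carcinoma as a solid tumor; lines 1-8 use a cytoxan-resistant Walker 256 subline. Dosed once daily for 5 days. Treated (T) and untreated control (C) groups are compared, and the response is given as T/C percentage, reflecting increase in survival time. Host weight change is the average weight change of the test group minus that of the controls, in grams.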

For series [2], the system named is L1210. The experiment in a line: In vivo antitumor activity against mouse L1210 cells in prognostic scoring system assessed as tumor growth inhibition at 1.65 mg/kg administered 3 doses relative to control. The class given is functional.
The test system of series [3] is W256. Nature of the series: Antitumor activity against rat Walker 256 cells intramuscularly allografted in rat assessed as survival rate at 0.95 mg/kg, qd administered for 5 days. On the set-up: dose 0.95 mg/kg. The class given is functional, organism-based. The method, boiled down:
as §1

Series [4] has as its system W256. The experiment in a line: Antitumor activity against rat Walker 256 cells intramuscularly allografted in rat assessed as tumor growth inhibition at 1.9 mg/kg, qd administered for 5 days relative to control. The note with it: W256, im, 120 h, route intramuscular, read-out: TGI. The class given is functional. A digest of the protocol: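 Walker 256 carcinoma grown as a solid tumour in rats, with one injection daily for 5 days. Response is given as T/C %, the treated-group measure over the untreated-control tumour measure; a smaller value means more activity. Host toxicity is the mean net weight change of treated minus control animals, in grams.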

Series [5] concerns W256. Nature of the series: Antitumor activity against rat Walker 256 cells intramuscularly allografted in rat assessed as survival rate at 0.23 mg/kg, qd administered for 5 days. It is filed as functional, organism-based. The arrangement: dose 0.23 mg/kg. The method, boiled down:
as §1

Series [6] deals with Rattus norvegicus. Nature of the series: Toxicity in rat allografted with rat Walker 256 cells intramuscularly assessed as change in body weight at 0.95 mg/kg, qd administered for 5 days. On the set-up: dose 0.95 mg/kg, route intramuscular. The note with it: in vivo, im, 120 h. It is filed as organism-based. The method, boiled down:
(§2)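 Walker 256 carcinoma solid-tumour system in rats (parent line, or the line resistant to cytoxan). Dosing was one injection per day for 5 days. Toxicity was taken as the average net body-weight change of the treated group minus the average net weight change of the untreated tumour-bearing controls, in grams.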

Series [7] deals with Rattus norvegicus. Nature of the series: Toxicity in rat allografted with rat Walker 256 cells intramuscularly assessed as change in body weight at 0.23 mg/kg, qd administered for 5 days. The class given is organism-based. On the set-up: dose 0.23 mg/kg, route intramuscular. The note with it: in vivo, im, 120 h. The method, boiled down:
as §2

Series [8] has as its system Musca domestica. Nature of the series: Toxicity in male house fly assessed as lowest dose required to cause complete sterility administered in food. Particulars: in vivo, po. It is filed as organism-based.
In series [9] the test system is L1210. The experiment in a line: In vivo antitumor activity against mouse L1210 cells in prognostic scoring system assessed as […] at 0.37 mg/kg, qd administered for 15 days relative to control. The class given is functional. Particulars: L1210, 360 h, read-out: TGI.
In series [10] the test system is W256. Nature of the series: Antitumor activity against rat Walker 256 cells intramuscularly allografted in rat assessed as survival rate at 0.47 mg/kg, qd administered for 5 days. The class given is functional, organism-based. On the set-up: dose 0.47 mg/kg. The method, boiled down:
as §1

The subject of series [11] is W256. The experiment in a line: Antitumor activity against rat Walker 256 cells intramuscularly allografted in rat assessed as tumor growth inhibition at 0.23 mg/kg, qd administered for 5 days relative to control. It is filed as functional. Particulars: W256, im, 120 h, route intramuscular, read-out: TGI. The method, boiled down: (§3)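 Dosed once daily for 5 days. Response is tumor progression in treated (T) versus untreated control (C) animals, expressed as T/C percentage. Host weight change is reported as the average net weight change of the test group minus that of the controls, in grams.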

In series [12] the test system is W256. The experiment in a line: Antitumor activity against rat Walker 256 cells intramuscularly allografted in rat assessed as tumor growth inhibition. It is filed as functional. The note with it: W256, im. The method, boiled down: as §3
Series [13] deals with Musca domestica. The experiment in a line: Toxicity in male house fly assessed as lowest dose required to cause complete sterility administered in sugar. The note with it: in vivo, po. The class given is organism-based.
For series [14], the system named is W256. The experiment in a line: Antitumor activity against rat Walker 256 cells intramuscularly allografted in rat assessed as survival rate at 1 mg/kg, qd administered for 5 days. The class given is functional, organism-based. The arrangement: dose 1 mg/kg. A digest of the protocol: as §1
Series [15] concerns L1210. Nature of the series: In vivo antitumor activity against mouse L1210 cells in prognostic scoring system assessed as survival rate at 0.37 mg/kg, qd administered for 15 days. The class given is functional, organism-based. The arrangement: dose 0.37 mg/kg. A digest of the protocol: (§4)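 L1210 leukaemia in mice, run as an ascites tumour system. Injections were once daily for 9 or 15 days, or as a single dose. Response is the increase in survival time, given as T/C %, treated over untreated controls; a larger value means more activity. Weight change is the treated-group mean minus the control-group mean, in grams.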

Series [16] concerns L1210. Nature of the series: In vivo antitumor activity against mouse L1210 cells in prognostic scoring system assessed as tumor growth inhibition at 0.6 mg/kg administered 9 doses relative to control. The class given is functional.
Series [17] concerns W256. The experiment in a line: Antitumor activity against rat Walker 256 cells intramuscularly allografted in rat assessed as tumor growth inhibition at 1 mg/kg, qd administered for 5 days relative to control. The class given is functional. Particulars: W256, im, 120 h, route intramuscular, read-out: TGI. The method, boiled down:
as §3

In series [18] the test system is Rattus norvegicus. The experiment in a line: Toxicity in rat allografted with rat Walker 256 cells intramuscularly assessed as change in body weight at 1 mg/kg, qd administered for 5 days. It is filed as organism-based. The arrangement: dose 1 mg/kg, route intramuscular. The note with it: in vivo, im, 120 h. A digest of the protocol:
as §2

The nature of series [19]: Toxicity in rat allografted with rat Walker 256 cells intramuscularly. The class given is organism-based.
For series [20], the system named is W256. Nature of the series: Antitumor activity against rat Walker 256 cells intramuscularly allografted in rat assessed as tumor growth inhibition at 0.95 mg/kg, qd administered for 5 days relative to control. The class given is functional. The note with it: W256, im, 120 h, route intramuscular, read-out: TGI. The method, boiled down: as §3
The test system of series [21] is W256. The experiment in a line: Antitumor activity against rat Walker 256 cells intramuscularly allografted in rat assessed as tumor growth inhibition at 0.47 mg/kg, qd administered for 5 days relative to control. The class given is functional. Particulars: W256, im, 120 h, route intramuscular, read-out: TGI. The method, boiled down:
as §3

Series [22] relates to L1210. Nature of the series: In vivo antitumor activity against mouse L1210 cells in prognostic scoring system assessed as survival rate at 0.75 mg/kg, qd administered for 15 days. On the set-up: dose 0.75 mg/kg. It is filed as functional, organism-based. The method, boiled down: as §4
Series [23] concerns Rattus norvegicus. Nature of the series: Toxicity in rat allografted with rat Walker 256 cells intramuscularly assessed as change in body weight at 1.9 mg/kg, qd administered for 5 days. The class given is organism-based. Particulars: in vivo, im, 120 h. The arrangement: dose 1.9 mg/kg, route intramuscular. The method, boiled down: as §2
Series [24] deals with Rattus norvegicus. The experiment in a line: Toxicity in rat allografted with rat Walker 256 cells intramuscularly assessed as change in body weight at 0.47 mg/kg, qd administered for 5 days. It is filed as organism-based. On the set-up: dose 0.47 mg/kg, route intramuscular. The note with it: in vivo, im, 120 h. A digest of the protocol: as §2
A short description of series [25]: Therapeutic index, ratio of LD50 for rat allografted with rat Walker 256 cells to ED10 for antitumor activity against rat Walker 256 cells intramuscularly allografted in rat. It is filed as cell-based. The note with it: read-out: TI. The method, boiled down:
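Therapeutic index is LD50/ED10 in the Walker 256 solid tumour system. ED10 is the dose giving a 10% tumour weight reduction, with values extrapolated from dose-response data.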

The subject of series [26] is L1210. Nature of the series: In vivo antitumor activity against mouse L1210 cells in prognostic scoring system assessed as survival rate at 3 mg/kg, qd administered for 15 days. It is filed as functional, organism-based. On the set-up: dose 3 mg/kg. The method, boiled down:
as §4

Series [27] concerns L1210. The experiment in a line: In vivo antitumor activity against mouse L1210 cells in prognostic scoring system assessed as survival rate at 1.5 mg/kg, qd administered for 15 days. It is filed as functional, organism-based. The arrangement: dose 1.5 mg/kg. A digest of the protocol: as §4
For series [28], the system named is L1210. Nature of the series: In vivo antitumor activity against mouse L1210 cells in prognostic scoring system assessed as survival rate at 400 mg/kg administered as single dose. It is filed as functional, organism-based. On the set-up: dose 400 mg/kg. The method, boiled down:
as §4

The test system of series [29] is L1210. Nature of the series: In vivo antitumor activity against mouse L1210 cells in prognostic scoring system assessed as tumor growth inhibition at 400 mg/kg administered as single dose (reference value: 10.9 g). The class given is functional. A digest of the protocol: as §4
The subject of series [30] is L1210. The experiment in a line: In vivo antitumor activity against mouse L1210 cells in prognostic scoring system assessed as survival rate at 100 mg/kg administered as single dose. The class given is functional, organism-based. The arrangement: dose 100 mg/kg. The method, boiled down:
as §4

Series [31] has as its system L1210. The experiment in a line: In vivo antitumor activity against mouse L1210 cells in prognostic scoring system assessed as tumor growth inhibition at 100 mg/kg administered as single dose (reference value: 10.9 g). It is filed as functional. A digest of the protocol: as §4
Series [32] concerns L1210. Nature of the series: In vivo antitumor activity against mouse L1210 cells in prognostic scoring system assessed as survival rate at 200 mg/kg administered as single dose. The class given is functional, organism-based. The arrangement: dose 200 mg/kg. A digest of the protocol:
as §4

In series [33] the test system is Musca domestica. The experiment in a line: Toxicity in male house fly at 1% administered in sugar. It is filed as organism-based. The note with it: in vivo, po.
For series [34], the system named is L1210. The experiment in a line: In vivo antitumor activity against mouse L1210 cells in prognostic scoring system assessed as tumor growth inhibition at 200 mg/kg administered as single dose (reference value: 10.9 g). The class given is functional. The method, boiled down:
as §4

A word on the T/C: it is the result in the treated group divided by that in the control group, in per cent. One may read the LD50 as the dose expected to kill half of the subjects tested. Lower therefore signals a more toxic substance. For `C=CCN(CC=C)P(=O)(N1CC1)N1CC1C` (stereo not given), the outcome with W256 [1], with W256 [3], in the series on W256 [5], with W256 [10], in the series on W256 [14] and in the series on L1210 [15] was Active. Also, the result in the series on L1210 [22], in the series on L1210 [26] and in the series on L1210 [27] was Active. In addition, the T/C with L1210 [2] came out at 159%; in the series with L1210 [16] it was 189%. Besides, the inhibition in vivo at 1.9 mg/kg with W256 [4] was 0%. The Activity with Rattus norvegicus [6] was -8 g; with Rattus norvegicus [7], -7 g; in the series with Musca domestica [8] it was 0.1%; in the series on Musca domestica [13], 0.25%; in the series on Rattus norvegicus [18], -9 g; in the series with Rattus norvegicus [23], -13 g. Besides, the Activity in the series on Rattus norvegicus [24] worked out at 0 g. The inhibition in vivo at 0.37 mg/kg in the series with L1210 [9] is 117%. Also, the inhibition in vivo at 0.23 mg/kg in the series on W256 [11] worked out at 30%. The ED10 in the series with W256 [12] came to 0.52 mg/kg. For the same compound, the inhibition in vivo at 1 mg/kg with W256 [17] amounted to 2%. The same compound came in with an LD50 in series [19] of 7 mg/kg. Also, the inhibition in vivo at 0.95 mg/kg in the series with W256 [20] turned out to be 0%. For the same compound, the inhibition in vivo at 0.47 mg/kg with W256 [21] is 5%. Further, the selectivity ratio in series [25] stood at 13.

For `C=CCN(c1ccccc1)P(=O)(N1CC1)N1CC1`, the result with L1210 [28], in the series with L1210 [30] and in the series with L1210 [32] was Active. The Activity is given as 10.5 g with L1210 [29], 10.5 g with L1210 [31], “Non-toxic” with Musca domestica [33] and 10.5 g with L1210 [34]. Moreover, in [19], the LD50 was > 300 mg/kg.
